From ChEMBL document CHEMBL1133218, “N-[(R,R)-(E)-1-(4-chloro-benzyl)-3-(2-oxo-azepan-3-ylcarbamoyl)-allyl]-N-methyl-3,5-bis-trifluoromethyl-benzamide: an orally active neurokinin NK1/NK2 antagonist” (Bioorg Med Chem Lett, 2000)

Columns and labels:
[1] = target: T1, Substance-K receptor (Homo sapiens, UniProt P21452); test: In vitro inhibition of [125I]NKA binding to transfected Chinese hamster ovary cells (CHO cells) expressing recombinant human Tachykinin receptor 2; format: cell-based
T1 sequence (P21452 whole entry): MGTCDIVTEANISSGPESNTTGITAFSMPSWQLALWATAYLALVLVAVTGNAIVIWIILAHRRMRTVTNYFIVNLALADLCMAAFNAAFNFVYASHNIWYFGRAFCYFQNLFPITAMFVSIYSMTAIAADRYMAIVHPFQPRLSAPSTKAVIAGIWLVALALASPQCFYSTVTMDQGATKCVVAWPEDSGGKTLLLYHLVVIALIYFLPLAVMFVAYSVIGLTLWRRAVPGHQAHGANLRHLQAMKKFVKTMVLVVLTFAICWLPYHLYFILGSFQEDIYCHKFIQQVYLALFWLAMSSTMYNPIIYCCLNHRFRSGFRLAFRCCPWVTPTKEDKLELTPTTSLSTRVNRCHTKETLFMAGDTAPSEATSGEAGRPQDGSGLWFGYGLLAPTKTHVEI
In short: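 Binding of 0.05 nM [125I]-NKA (2200 Ci/mmol) to 3×10^5 hNK2-transfected CHO cells in 20 mM HEPES pH 7.4 with 2 mM MnSO4 and 6 mM MgCl2, across a range of drug concentrations. Incubated 20 min at room temperature. Nonspecific binding taken with 50 nM NKA. Rapid filtration, 4 washes in ice-cold Tricine, filter radioactivity by scintillation counting, triplicates.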

[2] = tested on: Cavia porcellus; test: In vivo inhibition against beta-Ala8-NKA-induced bronchoconstriction in guinea pig at 2 h; format: functional
[3] = tested on: Cavia porcellus; test: In vivo inhibition against beta-Ala8-NKA-induced bronchoconstriction in guinea pig at 4 h; format: functional
[4] = tested on: Cavia porcellus; test: In vivo inhibition against Sar9SP-induced bronchoconstriction in guinea pigs at 2 h; format: functional
[5] = tested on: Cavia porcellus; test: In vivo inhibition against Sar9SP-induced bronchoconstriction in guinea pigs at 4 h; format: functional
[6] = tested on: Cavia porcellus; test: In vivo inhibition against Sar9SP-induced bronchoconstriction in guinea pigs at 1 mg/kg for 12 h; format: functional

IC50 [1] [nM]	SMILES	other results
24	CN(C(=O)c1cc(C(F)(F)F)cc(C(F)(F)F)c1)[C@@H](/C=C/C(=O)N[C@@H]1CCCCNC1=O)Cc1ccc(Cl)cc1	ED50 [2]: 0.9 mg/kg; ED50 [3]: 0.73 mg/kg; ED50 [4]: 0.036 mg/kg; ED50 [5]: 0.03 mg/kg; inhibition in vivo at 1 mg/kg [6]: 85%
120	CN(C(=O)c1cc(C(F)(F)F)cc(C(F)(F)F)c1)[C@@H](/C=C/C(=O)N[C@H]1CCCCNC1=O)Cc1ccc(Cl)cc1 (mixture of isomers)	–
55	CN(C(=O)c1cc(C(F)(F)F)cc(C(F)(F)F)c1)C(/C=C/C(=O)NC1CCCCNC1=O)Cc1ccc(Cl)cc1 (mixture of isomers)	–
123	CN(C(=O)c1cc(C(F)(F)F)cc(C(F)(F)F)c1)[C@H](/C=C/C(=O)N[C@@H]1CCCCNC1=O)Cc1ccc(Cl)cc1	–
300	CN(C(=O)c1cc(C(F)(F)F)cc(C(F)(F)F)c1)[C@H](/C=C/C(=O)N[C@H]1CCCCNC1=O)Cc1ccc(Cl)cc1	–
